Legend:
[1] = molecular target: Alpha-1D adrenergic receptor (Homo sapiens) (UniProt P25100); test: Inhibition of human adrenergic Alpha-1D receptor at 3 uM
Outline: (§1)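 Counter-screen binding/enzyme panel at single 3 μM, n=2; results as percent inhibition. Species per target as listed (rat NMDA, GABAA sites; human receptors, transporters; rabbit ACE).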

[2] = molecular target: Endothelin-1 receptor (Homo sapiens) (UniProt P25101); test: Inhibition of human endothelin ETA receptor at 3 uM; outline: as §1
[3] = molecular target: Acetylcholine receptor subunit alpha (Homo sapiens) (UniProt P02708); test: Displacement of bungarotoxin from human nAChR alpha1 receptor at 3 uM
Outline: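 Counter-screen of human nicotinic α1 receptor binding, assayed by bungarotoxin displacement.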

[4] = molecular target: Serine/threonine-protein kinase MRCK gamma (Homo sapiens) (UniProt Q6DT37); test: Inhibition of DMPK2 at 3 uM
[5] = molecular target: Casein kinase I isoform alpha-like (Homo sapiens) (UniProt Q8N752); test: Inhibition of CSNK1A1L at 3 uM
[6] = molecular target: Platelet-derived growth factor receptor alpha (Homo sapiens) (UniProt P16234); test: Inhibition of PDGFRA at 3 uM
[7] = molecular target: Tyrosine-protein kinase HCK (Homo sapiens) (UniProt P08631); test: Inhibition of HCK at 3 uM
[8] = Volume of distribution in Sprague-Dawley rat at 1 mg/kg, iv; conditions: in vivo
[9] = molecular target: Serine/threonine-protein kinase DCLK2 (Homo sapiens) (UniProt Q8N568); test: Inhibition of DCAMKL2 at 3 uM
Sequence of Serine/threonine-protein kinase DCLK2 (Homo sapiens) (Q8N568 whole entry): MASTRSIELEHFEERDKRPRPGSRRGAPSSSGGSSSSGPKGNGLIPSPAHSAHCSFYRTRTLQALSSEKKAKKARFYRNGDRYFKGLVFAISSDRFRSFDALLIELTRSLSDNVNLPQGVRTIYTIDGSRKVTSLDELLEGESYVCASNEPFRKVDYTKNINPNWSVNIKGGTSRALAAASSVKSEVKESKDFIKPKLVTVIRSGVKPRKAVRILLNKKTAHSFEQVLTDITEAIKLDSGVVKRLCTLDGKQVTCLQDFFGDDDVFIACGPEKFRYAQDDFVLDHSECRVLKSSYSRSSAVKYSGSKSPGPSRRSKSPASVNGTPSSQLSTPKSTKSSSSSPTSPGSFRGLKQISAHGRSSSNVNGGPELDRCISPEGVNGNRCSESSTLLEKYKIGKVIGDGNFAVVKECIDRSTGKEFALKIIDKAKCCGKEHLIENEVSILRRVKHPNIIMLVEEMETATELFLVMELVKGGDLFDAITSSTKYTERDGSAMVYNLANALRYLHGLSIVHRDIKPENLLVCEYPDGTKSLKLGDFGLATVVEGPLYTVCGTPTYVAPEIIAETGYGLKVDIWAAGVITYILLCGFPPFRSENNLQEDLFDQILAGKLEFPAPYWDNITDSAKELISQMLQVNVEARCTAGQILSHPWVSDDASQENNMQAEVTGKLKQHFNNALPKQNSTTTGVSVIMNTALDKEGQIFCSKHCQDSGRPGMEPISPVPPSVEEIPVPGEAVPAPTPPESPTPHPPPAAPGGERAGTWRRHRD

[10] = molecular target: Calcium/calmodulin-dependent protein kinase type II subunit gamma (Homo sapiens) (UniProt Q13555); test: Inhibition of CAMK2G at 3 uM
[11] = molecular target: Mitogen-activated protein kinase kinase kinase kinase 5 (Homo sapiens) (UniProt Q9Y4K4); test: Inhibition of MAP4K5 at 3 uM
[12] = molecular target: Angiotensin-converting enzyme (Oryctolagus cuniculus) (UniProt P12822); test: Inhibition of rabbit ACE at 3 uM; outline: as §1
[13] = molecular target: Myotonin-protein kinase (Homo sapiens) (UniProt Q09013); test: Inhibition of DMPK at 3 uM
Sequence of Myotonin-protein kinase (Homo sapiens) (Q09013 whole entry): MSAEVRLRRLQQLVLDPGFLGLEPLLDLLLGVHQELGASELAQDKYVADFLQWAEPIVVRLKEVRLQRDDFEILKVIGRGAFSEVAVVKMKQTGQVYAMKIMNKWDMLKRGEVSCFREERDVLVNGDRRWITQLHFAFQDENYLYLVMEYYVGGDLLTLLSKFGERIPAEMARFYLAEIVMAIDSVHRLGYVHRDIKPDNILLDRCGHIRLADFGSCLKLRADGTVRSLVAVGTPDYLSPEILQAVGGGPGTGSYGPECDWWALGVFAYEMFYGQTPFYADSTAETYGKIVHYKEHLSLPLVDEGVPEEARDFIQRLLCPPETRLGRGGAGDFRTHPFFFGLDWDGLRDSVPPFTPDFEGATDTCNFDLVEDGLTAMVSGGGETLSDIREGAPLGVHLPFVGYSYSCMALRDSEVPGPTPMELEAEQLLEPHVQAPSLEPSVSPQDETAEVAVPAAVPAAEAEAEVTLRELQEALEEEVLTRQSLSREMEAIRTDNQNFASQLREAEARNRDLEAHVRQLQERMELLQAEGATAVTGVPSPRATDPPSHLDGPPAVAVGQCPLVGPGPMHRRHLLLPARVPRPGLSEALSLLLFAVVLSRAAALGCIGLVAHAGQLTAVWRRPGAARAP

[14] = molecular target: NUAK family SNF1-like kinase 2 (Homo sapiens) (UniProt Q9H093); test: Inhibition of SNARK at 3 uM
[15] = molecular target: NUAK family SNF1-like kinase 1 (Homo sapiens) (UniProt O60285); test: Inhibition of ARK5 at 3 uM
[16] = organism: Homo sapiens; conditions: 3 uM
[17] = molecular target: Protein kinase C eta type (Homo sapiens) (UniProt P24723); test: Inhibition of PRKCH at 3 uM
[18] = molecular target: CYP3A4 (Homo sapiens, UniProt P08684); test: Inhibition of human CYP3A4 at 10 uM; type: ADME
[19] = molecular target: Platelet-derived growth factor receptor beta (Homo sapiens) (UniProt P09619); test: Inhibition of PDGFRB at 3 uM
[20] = molecular target: Cyclin-dependent kinase 3 (Homo sapiens) (UniProt Q00526); test: Inhibition of CDK3 at 3 uM
[21] = molecular target: Bone morphogenetic protein receptor type-1A (Homo sapiens) (UniProt P36894); test: Inhibition of BMPR1A at 3 uM
[22] = system: Epidermal growth factor receptor (Homo sapiens), P00533 [L861Q]; test: Inhibition of EGFR L861Q mutant at 3 uM; type: protein assay
Sequence of Epidermal growth factor receptor (Homo sapiens), P00533 [L861Q] (P00533 whole entry L861Q): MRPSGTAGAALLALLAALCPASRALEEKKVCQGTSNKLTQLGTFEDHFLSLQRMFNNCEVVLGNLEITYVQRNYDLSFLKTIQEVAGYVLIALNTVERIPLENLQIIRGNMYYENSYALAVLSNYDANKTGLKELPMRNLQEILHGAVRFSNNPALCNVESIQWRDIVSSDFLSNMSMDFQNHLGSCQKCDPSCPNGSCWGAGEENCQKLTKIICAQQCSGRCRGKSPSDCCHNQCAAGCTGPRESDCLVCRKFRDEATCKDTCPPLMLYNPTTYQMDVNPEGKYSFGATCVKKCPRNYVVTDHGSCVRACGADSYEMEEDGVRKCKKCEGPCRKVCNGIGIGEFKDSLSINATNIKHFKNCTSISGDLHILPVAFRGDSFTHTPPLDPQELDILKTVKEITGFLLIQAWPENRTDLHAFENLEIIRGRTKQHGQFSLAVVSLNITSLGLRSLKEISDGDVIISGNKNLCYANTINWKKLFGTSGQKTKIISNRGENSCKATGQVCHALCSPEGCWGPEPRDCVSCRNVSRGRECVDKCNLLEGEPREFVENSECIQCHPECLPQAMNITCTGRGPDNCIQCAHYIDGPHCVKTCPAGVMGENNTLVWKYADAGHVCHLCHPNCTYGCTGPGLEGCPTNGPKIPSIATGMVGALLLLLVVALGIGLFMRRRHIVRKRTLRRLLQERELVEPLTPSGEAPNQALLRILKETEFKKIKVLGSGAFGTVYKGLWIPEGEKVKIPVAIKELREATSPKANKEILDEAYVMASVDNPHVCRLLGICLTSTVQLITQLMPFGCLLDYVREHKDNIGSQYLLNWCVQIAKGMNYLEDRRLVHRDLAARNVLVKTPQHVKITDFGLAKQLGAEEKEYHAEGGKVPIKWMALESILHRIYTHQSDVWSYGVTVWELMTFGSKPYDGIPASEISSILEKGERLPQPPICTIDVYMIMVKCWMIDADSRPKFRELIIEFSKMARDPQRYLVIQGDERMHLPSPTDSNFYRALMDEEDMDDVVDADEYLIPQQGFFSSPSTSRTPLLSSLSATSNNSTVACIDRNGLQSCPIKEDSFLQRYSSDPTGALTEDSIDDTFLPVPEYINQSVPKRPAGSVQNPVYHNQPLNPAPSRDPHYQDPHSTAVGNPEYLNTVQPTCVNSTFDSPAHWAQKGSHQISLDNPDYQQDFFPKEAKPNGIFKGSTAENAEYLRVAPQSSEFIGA
Outline: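 Single-concentration kinase panel scoring: each value is the percentage of enzyme activity remaining relative to a DMSO-only control. An activity statistically indistinct from DMSO control was scored "no hit".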

[23] = molecular target: Protein-tyrosine kinase 6 (Homo sapiens) (UniProt Q13882); test: Inhibition of PTK6 at 3 uM
Sequence of Protein-tyrosine kinase 6 (Homo sapiens) (Q13882 whole entry, looked up): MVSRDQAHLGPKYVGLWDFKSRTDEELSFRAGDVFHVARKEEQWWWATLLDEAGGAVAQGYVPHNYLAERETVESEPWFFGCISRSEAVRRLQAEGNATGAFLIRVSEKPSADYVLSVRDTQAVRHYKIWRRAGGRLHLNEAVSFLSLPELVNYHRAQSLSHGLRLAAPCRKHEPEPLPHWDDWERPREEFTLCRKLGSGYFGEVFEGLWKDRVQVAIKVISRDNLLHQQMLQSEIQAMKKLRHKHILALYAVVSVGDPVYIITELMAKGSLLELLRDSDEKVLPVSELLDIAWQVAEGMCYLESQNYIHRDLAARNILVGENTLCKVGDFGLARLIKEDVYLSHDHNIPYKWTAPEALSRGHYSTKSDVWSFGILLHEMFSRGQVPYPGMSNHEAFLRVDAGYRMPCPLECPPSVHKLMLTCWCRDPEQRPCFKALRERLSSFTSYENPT

[24] = molecular target: Tyrosine-protein kinase Mer (Homo sapiens) (UniProt Q12866); test: Inhibition of MERTK at 3 uM
[25] = molecular target: Dual specificity mitogen-activated protein kinase kinase 6 (Homo sapiens) (UniProt P52564); test: Inhibition of MEK6 at 3 uM
Sequence of Dual specificity mitogen-activated protein kinase kinase 6 (Homo sapiens) (P52564 whole entry): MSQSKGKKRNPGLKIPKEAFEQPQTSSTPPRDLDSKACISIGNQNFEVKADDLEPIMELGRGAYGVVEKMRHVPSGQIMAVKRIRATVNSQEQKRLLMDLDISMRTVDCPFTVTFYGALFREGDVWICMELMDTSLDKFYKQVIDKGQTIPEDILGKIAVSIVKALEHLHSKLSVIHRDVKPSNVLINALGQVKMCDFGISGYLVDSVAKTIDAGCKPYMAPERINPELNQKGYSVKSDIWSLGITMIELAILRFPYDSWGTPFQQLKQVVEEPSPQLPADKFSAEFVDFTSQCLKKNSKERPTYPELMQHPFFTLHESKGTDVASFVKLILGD

[26] = molecular target: Tyrosine-protein kinase Lyn (Homo sapiens) (UniProt P07948); test: Inhibition of LYN at 3 uM
[27] = molecular target: Phosphorylase b kinase gamma catalytic chain, liver/testis isoform (Homo sapiens) (UniProt P15735); test: Inhibition of PHKG2 at 3 uM
[28] = molecular target: AP2-associated protein kinase 1 (Homo sapiens) (UniProt Q2M2I8); test: Inhibition of AAK1 at 3 uM
[29] = molecular target: Serine/threonine-protein kinase RIO2 (Homo sapiens) (UniProt Q9BVS4); test: Inhibition of RIOK2 at 3 uM
[30] = molecular target: Sodium-dependent noradrenaline transporter (Homo sapiens) (UniProt P23975); test: Inhibition of human NET at 3 uM; outline: as §1
[31] = molecular target: Myosin light chain kinase, smooth muscle (Homo sapiens) (UniProt Q15746); test: Inhibition of MLCK at 3 uM
[32] = molecular target: Serine/threonine-protein kinase ULK3 (Homo sapiens) (UniProt Q6PHR2); test: Inhibition of ULK3 at 3 uM
[33] = molecular target: T1, Epidermal growth factor receptor (Homo sapiens) (UniProt P04626+P00533+Q15303+P21860); test: Inhibition of EGFR L747-S752del,P753S mutant at 3 uM; type: protein assay
[34] = molecular target: Serine/threonine-protein kinase pim-3 (Homo sapiens) (UniProt Q86V86); test: Inhibition of PIM3 at 3 uM
[35] = system: Proto-oncogene tyrosine-protein kinase receptor Ret (Homo sapiens), P07949 [M918T]; test: Inhibition of RET M918T mutant at 3 uM
[36] = molecular target: Substance-P receptor (Homo sapiens) (UniProt P25103); test: Inhibition of human NK1 receptor at 3 uM; outline: as §1
Sequence of Substance-P receptor (Homo sapiens) (P25103 whole entry): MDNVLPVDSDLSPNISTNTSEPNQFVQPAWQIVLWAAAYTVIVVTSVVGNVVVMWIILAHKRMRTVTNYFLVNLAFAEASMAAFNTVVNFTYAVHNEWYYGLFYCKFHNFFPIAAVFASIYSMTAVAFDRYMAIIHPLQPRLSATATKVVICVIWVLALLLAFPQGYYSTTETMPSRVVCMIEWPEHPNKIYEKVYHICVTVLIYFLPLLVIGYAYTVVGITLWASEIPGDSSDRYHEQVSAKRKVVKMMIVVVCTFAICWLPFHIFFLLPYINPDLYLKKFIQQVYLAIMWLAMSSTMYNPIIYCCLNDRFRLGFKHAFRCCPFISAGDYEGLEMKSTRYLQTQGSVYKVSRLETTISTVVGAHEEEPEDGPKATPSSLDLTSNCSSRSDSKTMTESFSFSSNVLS

[37] = molecular target: Serine/threonine-protein kinase MRCK beta (Homo sapiens) (UniProt Q9Y5S2); test: Inhibition of MRCKB at 3 uM
[38] = molecular target: Mitogen-activated protein kinase kinase kinase kinase 1 (Homo sapiens) (UniProt Q92918); test: Inhibition of MAP4K1 at 3 uM
[39] = molecular target: Casein kinase I isoform epsilon (Homo sapiens) (UniProt P49674); test: Inhibition of CSNK1E at 3 uM
Sequence of Casein kinase I isoform epsilon (Homo sapiens) (P49674 whole entry, looked up, canonical isoform): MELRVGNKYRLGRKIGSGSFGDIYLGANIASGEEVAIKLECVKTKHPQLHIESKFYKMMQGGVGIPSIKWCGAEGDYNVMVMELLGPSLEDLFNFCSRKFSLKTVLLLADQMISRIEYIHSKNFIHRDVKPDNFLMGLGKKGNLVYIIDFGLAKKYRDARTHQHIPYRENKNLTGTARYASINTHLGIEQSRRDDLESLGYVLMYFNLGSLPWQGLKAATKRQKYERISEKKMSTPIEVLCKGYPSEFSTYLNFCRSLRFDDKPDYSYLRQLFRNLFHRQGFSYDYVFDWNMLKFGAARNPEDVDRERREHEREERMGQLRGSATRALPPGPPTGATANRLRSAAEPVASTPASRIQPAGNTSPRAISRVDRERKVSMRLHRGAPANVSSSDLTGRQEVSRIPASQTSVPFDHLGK

[40] = molecular target: RAC-gamma serine/threonine-protein kinase (Homo sapiens) (UniProt Q9Y243); test: Inhibition of AKT3 at 3 uM
[41] = molecular target: MAP kinase-interacting serine/threonine-protein kinase 2 (Homo sapiens) (UniProt Q9HBH9); test: Inhibition of MKNK2 at 3 uM
[42] = molecular target: cAMP-dependent protein kinase catalytic subunit PRKX (Homo sapiens) (UniProt P51817); test: Inhibition of PRKX at 3 uM
[43] = molecular target: Epithelial discoidin domain-containing receptor 1 (Homo sapiens) (UniProt Q08345); test: Inhibition of DDR1 at 3 uM
[44] = molecular target: T1, Epidermal growth factor receptor (Homo sapiens); test: Inhibition of EGFR L747-T751del,Sins mutant at 3 uM; type: protein assay
[45] = molecular target: Serine/threonine-protein kinase SIK1 (Homo sapiens) (UniProt P57059); test: Inhibition of SNF1LK at 3 uM

Sequence of Alpha-1D adrenergic receptor (Homo sapiens) (P25100 whole entry): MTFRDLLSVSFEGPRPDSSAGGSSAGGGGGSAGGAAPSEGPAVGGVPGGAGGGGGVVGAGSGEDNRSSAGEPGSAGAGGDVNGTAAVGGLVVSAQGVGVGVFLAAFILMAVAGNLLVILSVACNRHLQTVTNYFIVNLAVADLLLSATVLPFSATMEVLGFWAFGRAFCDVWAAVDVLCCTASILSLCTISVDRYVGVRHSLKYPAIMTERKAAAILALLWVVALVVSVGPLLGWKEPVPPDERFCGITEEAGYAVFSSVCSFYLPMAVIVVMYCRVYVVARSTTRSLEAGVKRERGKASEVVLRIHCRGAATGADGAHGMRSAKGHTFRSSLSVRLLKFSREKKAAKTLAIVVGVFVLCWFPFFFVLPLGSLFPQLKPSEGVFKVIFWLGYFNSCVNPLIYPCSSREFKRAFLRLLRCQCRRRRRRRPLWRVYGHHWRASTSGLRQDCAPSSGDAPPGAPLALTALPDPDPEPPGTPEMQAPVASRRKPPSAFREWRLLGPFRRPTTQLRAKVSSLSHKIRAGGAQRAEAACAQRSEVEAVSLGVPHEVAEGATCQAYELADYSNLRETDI

CN(C)CCOc1cc(-c2cn[nH]c2)ccc1NC(=O)C1COc2ccccc2O1 (stereo not given) [SR-3677]
inhibition [1]: 43%
inhibition [2]: 1%
inhibition [3]: 7%
inhibition [4]: < 10%
inhibition [5]: < 10%
inhibition [6]: < 10%
inhibition [7]: < 10%
Vd [8]: 3 L/kg
inhibition [9]: < 10%
inhibition [10]: < 10%
inhibition [11]: < 10%
inhibition [12]: 1%
inhibition [13]: < 10%
inhibition [14]: < 10%
inhibition [15]: < 10%
inhibition [16]: 7%
inhibition [17]: < 10%
inhibition at 10 µM [18]: 0%
inhibition [19]: < 10%
inhibition [20]: < 10%
inhibition [21]: < 10%
inhibition [22]: < 10%
inhibition [23]: < 10%
inhibition [24]: < 10%
inhibition [25]: < 10%
inhibition [26]: < 10%
inhibition [27]: < 10%
inhibition [28]: < 10%
inhibition [29]: < 10%
inhibition [30]: 16%
inhibition [31]: < 10%
inhibition [32]: < 10%
inhibition [33]: < 10%
inhibition [34]: < 10%
inhibition [35]: < 10%
inhibition [36]: -6%
inhibition [37]: < 10%
inhibition [38]: < 10%
inhibition [39]: < 10%
inhibition [40]: 77%
inhibition [41]: < 10%
inhibition [42]: < 10%
inhibition [43]: < 10%
inhibition [44]: < 10%
inhibition [45]: < 10%
